The values below come from PMC9065697 (RSC Advances, 2019).

Peptide text beside a SMILES is read from it. * marks the point of attachment. X1 = O=C(c1ccc(Oc2ccc3c4nc5nc(nc6[nH]c(nc7nc(nc([nH]4)c3c2)-c2ccccc2-7)c2ccccc62)-c2ccccc2-5)cc1)*

For data set [1] the following is noted: reference standard in DMF; cited from earlier work.
For data set [2] the following is noted: reference standard in DMF; cited from earlier work. This is another data set of the same source.
Data set [3] in a line: Solubility and aggregation state. The class given is physicochemical. To be noted: 2 μM in DMF and in PBS with 0.01% Tween 80 (v/v); intense, sharp Q band at 672 nm (DMF) or 680 nm (PBS); UV-Vis.
Data set [4] concerns HT29 tumour-bearing nude mice. Nature of the data set: In vivo biodistribution by near-infrared fluorescence imaging. The settings on record: 20 nmol intravenous; for Fluorescence intensity in the tumour area over time: imaged over 48 h, four mice per conjugate. Also on record: species or system mouse. Summed up: (§1)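 Female Balb/c nude mice (20–25 g) carried subcutaneous HT29 tumours on the back (about 1 × 10^7 cells in HBSS) grown to 60–100 mm3. They received 20 nmol test compound in water with 1% DMSO by tail-vein injection. NIR imaging (ex 680 nm, em ≥700 nm) ran from pre-dose to 48 h. At 48 h, tumour, heart, lung, spleen, kidney and liver were assayed for fluorescence per unit area and reported as tumour/organ ratio. Data are mean ± SD, n = 4.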

Assay in data set [5]: as above
Also on record: species or system mouse. To be noted: mouse, in vivo, iv, 20 nmol. The gist of the method: as §1

The subject of data set [6] is HT29 cells. Nature of the data set: Annexin V-GFP/PI costaining assay. Format: cell-based, human. The settings on record: 0.5 μM for 10 min.
In data set [7] the test system is HT29 cells. The experiment in a line: Photocytotoxicity, MTT assay. The class given is cell-based, human. To be noted: absence of light, both incubation conditions. The gist of the method:
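HT29 cells (1 × 10^4 per well) were plated overnight. A DMSO stock of test compound was diluted in medium and applied for 10 min at 37 °C. Cells were rinsed with PBS, refed, and held 0 or 6 h with no red-light illumination. MTT (3 mg mL−1 in PBS) was added for 4 h, DMSO added, and A490 read. Viability is relative to compound-free control wells, averaged over 4 data points.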

Data set [8] concerns HT29 human colorectal adenocarcinoma cells. Nature of the data set: Cellular uptake by confocal fluorescence microscopy. The class given is cell-based. To be noted: 2 μM for 10 min at 37 °C, then 6 h in drug-free medium at 4 °C. Summed up:
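HT29 cells (about 2 × 10^5, RPMI with 10% FBS) were seeded on confocal dishes and left overnight at 37 °C, 5% CO2. They were exposed to 2 μM test compound for 10 min at 37 °C, washed three times with PBS, then held in drug-free medium for 6 h at 4 °C or 37 °C. Bright-field and fluorescence images were taken by confocal microscopy.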

Data set [9] deals with A431 human epidermoid carcinoma cells. The settings on record: read-out: IC50 (photocytotoxicity); cited from earlier work.

For the compound `[Zn+2].c1ccc2c(c1)-c1nc-2nc2[n-]c(nc3nc([n-]c4nc(n1)-c1ccccc1-4)-c1ccccc1-3)c1ccccc21` [ZnPc, zinc(II) phthalocyanine], in [1], the “Fluorescence quantum yield ΦF” value was 0.28. Also, the “Singlet oxygen quantum yield ΦΔ” value in [2] is 0.56.

Turning to `N=C(N)NCCC[C@H](NC(=O)[C@@H](N)CCC(N)=O)C(=O)N[C@@H](Cc1c[nH]cn1)C(=O)N[C@@H](CCCCN)C(=O)N1CCC[C@H]1C(=O)N[C@@H](CCCNC(=N)N)C(=O)N[C@@H](CCC(=O)O)C(=O)NCC(=O)NCC(=O)NCC(=O)NCC(=O)N[C@@H](CO)C(=O)N[C@@H](CCCCNC(=O)c1ccc(Oc2ccc3c4nc5nc(nc6[nH]c(nc7nc(nc([nH]4)c3c2)-c2ccccc2-7)c2ccccc62)-c2ccccc2-5)cc1)C(N)=O` [compound 4] (H-QRHKPREGGGGSK(X1)-NH2), the “Solubility and aggregation state from the Q band” value in data set [3] was “soluble and remained non-aggregated in both media”. In [4], the “Fluorescence intensity in the tumour area over time” value is reported as “increased along with time”. Besides, in data set [5], the tissue to tissue ratio at 48 h was under 1. In addition, in data set [6] (irradiated immediately (λ > 610 nm, 18 mW cm^-2, 20 min)), the “Cell-death pathway, PDT effect on the cell membrane” value is “cell necrosis”. Moreover, the “Cell-death pathway, PDT effect after internalisation” value in data set [6] (then 6 h post-incubation before irradiation (λ > 610 nm, 18 mW cm^-2, 20 min)) is on record as “mainly through apoptosis”. The Dark toxicity entry in data set [7] was “did not show significant dark toxicity”. For the same compound, in [8], the “Internalisation on post-incubation at 4 °C” value is given as “internalisation was not significant”.

For the compound EPRQRHKGGGGSK [compound 5], the “Tumour selectivity (tumour/organ ratio) compared with conjugate 4” value in data set [4] (ex vivo at 48 h, four mice) is on record as “consistently lower for all the organs”. For the same compound, the “Fluorescence intensity in the tumour area over time” value in [4] was “remained weak throughout the period”.

In general, IC50 refers to the concentration that gives 50% inhibition. With GYHWYGYTPQNVI [GE11 conjugate], in [9], the half-maximal inhibitory concentration (IC50) was 14 µM.
